# Reference: ChEMBL document CHEMBL1141532, “Design and synthesis of tetrazole-based growth hormone secretagogue: the SAR studies of the O-benzyl serine side chain” (Bioorg Med Chem Lett, 2008)
# How the values were obtained:
# [1] = target: Growth hormone secretagogue receptor type 1 (Homo sapiens, UniProt Q92847); test: […] human growth hormone secretagogue receptor assessed as measuring intracellular calcium level by FLIPR assay; assay type: functional, cell-based
# [2] = tested on: Rattus norvegicus; test: Increase of growth hormone release in rat plasma at 1.74 umol/kg, iv after 15 mins by radioimmunoassay relative to control; assay type: functional
# In short: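 Acute model in anesthetized rats. Dosed intravenously at 1.74 μmol/kg. Blood was drawn 15 min later and plasma was isolated. Rat GH was measured by radioimmunoassay. Results are given as percent increase in GH release over vehicle-treated control animals.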
# Growth hormone secretagogue receptor type 1, sequence (Q92847 whole entry): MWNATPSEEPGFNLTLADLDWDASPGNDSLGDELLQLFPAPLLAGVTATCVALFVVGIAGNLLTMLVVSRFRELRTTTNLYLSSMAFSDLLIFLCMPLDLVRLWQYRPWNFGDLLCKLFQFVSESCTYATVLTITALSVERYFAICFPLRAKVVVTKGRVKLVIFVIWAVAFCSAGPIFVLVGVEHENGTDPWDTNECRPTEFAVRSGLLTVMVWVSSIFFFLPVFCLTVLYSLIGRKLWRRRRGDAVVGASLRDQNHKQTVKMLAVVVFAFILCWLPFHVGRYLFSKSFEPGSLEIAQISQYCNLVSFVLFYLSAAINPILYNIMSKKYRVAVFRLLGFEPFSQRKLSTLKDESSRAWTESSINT
SMILES,EC50 [1] [nM],Activity [2] [%]
CC(C)(N)C(=O)N[C@H](COCc1cccc(Cl)c1)c1nnnn1CCOC(=O)NCCCCO,1.6,–
COc1ccccc1COC[C@@H](NC(=O)C(C)(C)N)c1nnnn1CCOC(=O)NCCCCO,1.11,–
Cc1noc(C)c1-c1ccccc1COC[C@@H](NC(=O)C(C)(C)N)c1nnnn1CCOC(=O)NCCCCO,1.04,5237
CC(C)(N)C(=O)N[C@H](COCc1ccccc1C(F)(F)F)c1nnnn1CCOC(=O)NCCCCO,0.72,–
CC(C)(N)C(=O)N[C@H](COCc1ccc(F)cc1F)c1nnnn1CCOC(=O)NCCCCO,0.42,1081
CC(C)(N)C(=O)N[C@H](COCc1ccccc1)c1nnnn1CCOC(=O)NCCCCO,–,750
CC(C)(N)C(=O)N[C@H](COCc1ccccc1C#N)c1nnnn1CCOC(=O)NCCCCO,1.26,920
CC(C)(N)C(=O)N[C@H](COCC1CCCCC1)c1nnnn1CCOC(=O)NCCCCO,1.66,1654
CC(C)(N)C(=O)N[C@H](COCc1ccccc1-c1ccccc1)c1nnnn1CCOC(=O)NCCCCO,0.34,836

# Further compounds by falling EC50 [1], results first:
EC50 [1] [nM],SMILES,Activity [2] [%]
34,CC(C)(N)C(=O)N[C@H](COCc1cc(C(F)(F)F)cc(C(F)(F)F)c1)c1nnnn1CCOC(=O)NCCCCO,–
33.2,CC(C)(N)C(=O)N[C@H](COCc1ccc(OC(F)(F)F)cc1)c1nnnn1CCOC(=O)NCCCCO,–
6.75,CC(C)(N)C(=O)N[C@H](COCc1cc(Cl)cc(Cl)c1)c1nnnn1CCOC(=O)NCCCCO,–
3.1,CC(C)(N)C(=O)N[C@H](COCc1cccc(OC(F)(F)F)c1)c1nnnn1CCOC(=O)NCCCCO,–
1.79,CC(C)(N)C(=O)N[C@H](COCc1cccc(C(F)(F)F)c1)c1nnnn1CCOC(=O)NCCCCO,–
1.18,CC(C)(N)C(=O)N[C@H](COCc1ccccc1-c1cccnc1)c1nnnn1CCOC(=O)NCCCCO,–
0.61,CC(C)(N)C(=O)N[C@H](COCc1cccc(Cl)c1Cl)c1nnnn1CCOC(=O)NCCCCO,–
0.51,Cc1ccccc1COC[C@@H](NC(=O)C(C)(C)N)c1nnnn1CCOC(=O)NCCCCO,1441
0.45,CC(C)(N)C(=O)N[C@H](COCc1ccccc1Cl)c1nnnn1CCOC(=O)NCCCCO,–
